Data taken from ChEMBL document CHEMBL1141719, “Naphthylphenstatins as tubulin ligands: synthesis and biological evaluation” (Bioorg Med Chem, 2008).
Values joined by “and” are separate entries in the source; they are usually repeats but may differ in a detail not shown here. Identical values can stand only once.

What was measured:
[1] = Inhibition of calf brain tubulin polymerization relative to control; set-up: species or system Bos taurus
Procedure, shortened: (§1)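 Calf brain microtubule protein was purified by two cycles of temperature-dependent assembly/disassembly. Assay used 1.0 mg/mL MTP in 0.1 M MES, 1 mM EGTA, 1 mM MgCl2, 1 mM β-ME, 1.5 mM GTP, pH 6.7, with 4% DMSO. Ligand was preincubated 30 min at 20 °C, then 10 min on ice, and assembly started by shift from 4 °C to 37 °C. Turbidity was followed against a no-ligand control. Inhibition is percent of control, mean of at least three experiments.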

HT-29 = assay: Cytotoxicity against human HT-29 cells after 72 hrs by XTT assay; type: functional, cell-based
Bos taurus [2] = organism: Bos taurus; assay: Inhibition of calf brain tubulin polymerization at 30 uM relative to control; procedure, shortened: as §1
Bos taurus [3] = organism: Bos taurus; assay: Inhibition of calf brain tubulin polymerization at 20 uM relative to control; procedure, shortened: as §1
HeLa = assay: Cytotoxicity against human HeLa cells after 72 hrs by XTT assay; type: functional, cell-based
Procedure, shortened: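 HeLa (1.5 × 10³/well), HT-29 (3 × 10³/well) or A-549 (5 × 10³/well) cells seeded in 100 µL and allowed to attach for 24 h at 37 °C, 5% CO₂. Compounds at a range of concentrations for 72 h. Then XTT/PMS reagent added for 4 h, with absorbance read at 490 nm (reference 655 nm). IC50 is the concentration giving 50% inhibition of proliferation, mean of at least six experiments.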

A549 = assay: Cytotoxicity against human A549 cells after 72 hrs by XTT assay; type: functional, cell-based
Bos taurus [4] = organism: Bos taurus; assay: Inhibition of calf brain tubulin polymerization at 40 uM relative to control; procedure, shortened: as §1

COc1ccc(C(=O)c2cc(OC)c(OC)c(OC)c2)cc1O [PHENSTATIN]
IC50 [1]: 2.5 µM

COc1ccc(/C(=N\OC(=O)OC(C)(C)C)c2ccc3ccccc3c2)c(OC)c1OC
IC50 (HT-29; Homo sapiens, HT-29, 72 h): 10 µM
IC50 (HT-29; ht-29): > 10 µM

CN/N=C(/c1cc(OC)c(OC)c(OC)c1)c1ccc2ccccc2c1
inhibition (Bos taurus [2]): 31%

COc1cc(/C(=N\OC(C)=O)c2ccc3ccccc3c2)cc(OC)c1OC
inhibition (Bos taurus [3]): 10%

COc1cc(/C(=N\OC(=O)OC(C)(C)C)c2ccc3ccccc3c2)cc(OC)c1OC
IC50 (HT-29; Homo sapiens, HT-29, 72 h): 10 µM
IC50 (HT-29; ht-29): > 10 µM
inhibition (Bos taurus [3]): 15%

COc1cc(/C(=N\NC(C)=O)c2ccc3ccccc3c2)cc(OC)c1OC
inhibition (Bos taurus [3]): 0%

COc1ccc(/C=C\c2cc(OC)c(OC)c(OC)c2)cc1O [COMBRETASTATIN A4]
IC50 (HeLa; Homo sapiens, HeLa, 72 h): 2.7 µM
inhibition (Bos taurus [3]): 100%
IC50 [1]: 3 µM

COc1cc(/C(=N/N)c2ccc3ccccc3c2)cc(OC)c1OC
IC50 (HT-29; Homo sapiens, HT-29, 72 h): 10 µM
inhibition (Bos taurus [2]): 0%

COc1cc(C(OC(C)=O)c2ccc3ccccc3c2)cc(OC)c1OC (stereo unspecified)
IC50 (HeLa; hela): 10 µM and 3.8 µM
inhibition (Bos taurus [3]): 10% and 5%
IC50 (A549; a549): 1.2 µM and > 10 µM

COc1ccc(C(O)c2ccc3ccccc3c2)c(OC)c1OC (stereo unspecified)
IC50 (HeLa; Homo sapiens, HeLa, 72 h): 10 µM
inhibition (Bos taurus [3]): 0%
IC50 (A549; Homo sapiens, A549, 72 h): 10 µM
IC50 (A549; a549): > 10 µM

COc1ccc(C(=O)c2ccc3ccccc3c2)c(OC)c1OC
IC50 (HeLa; hela): 4 µM
inhibition (Bos taurus [3]): 0.25% and 4%
IC50 (A549; a549): 1.7 µM and > 10 µM

COc1cc(C(O)c2ccc3ccccc3c2)cc(OC)c1OC (stereo unspecified)
inhibition (Bos taurus [4]): 0%

COc1ccc(/C(=N\OC(C)=O)c2ccc3ccccc3c2)c(OC)c1OC
IC50 (HeLa; Homo sapiens, HeLa, 72 h): 1.2 µM
IC50 (HT-29; Homo sapiens, HT-29, 72 h): 10 µM
IC50 (HT-29; ht-29): > 10 µM
inhibition (Bos taurus [3]): 0%
IC50 (A549; Homo sapiens, A549, 72 h): 10 µM
IC50 (A549; a549): > 10 µM

CO/N=C(/c1cc(OC)c(OC)c(OC)c1)c1ccc2ccccc2c1
IC50 (HT-29; Homo sapiens, HT-29, 72 h): 1 µM
inhibition (Bos taurus [3]): 4%

COc1cc(/C(=N/NC(C)=O)c2ccc3ccccc3c2)cc(OC)c1OC
IC50 (HeLa; Homo sapiens, HeLa, 72 h): 10 µM
IC50 (HeLa; hela): > 10 µM
IC50 (HT-29; Homo sapiens, HT-29, 72 h): 10 µM
IC50 (HT-29; ht-29): > 10 µM
inhibition (Bos taurus [2]): 35%
IC50 (A549; Homo sapiens, A549, 72 h): 10 µM
IC50 (A549; a549): > 10 µM

COc1ccc(/C(=N\N)c2ccc3ccccc3c2)c(OC)c1OC
inhibition (Bos taurus [3]): 0%

COc1cc(C(=O)c2ccc3ccccc3c2)cc(OC)c1OC
IC50 [1]: 1.1 µM
IC50 (A549; a549): 0.043 µM

COc1ccc(/C(=N/O)c2ccc3ccccc3c2)c(OC)c1OC
IC50 (HeLa; Homo sapiens, HeLa, 72 h): 0.4 µM
IC50 (HT-29; Homo sapiens, HT-29, 72 h): 1 µM
inhibition (Bos taurus [2]): 0%
IC50 (A549; Homo sapiens, A549, 72 h): 10 µM
IC50 (A549; a549): > 10 µM

COc1ccc(C(OC(C)=O)c2ccc3ccccc3c2)c(OC)c1OC (stereo unspecified)
IC50 (HeLa; Homo sapiens, HeLa, 72 h): 2.7 µM
inhibition (Bos taurus [3]): 26%
IC50 (A549; Homo sapiens, A549, 72 h): 10 µM

COc1cc(/C(=N/OC(C)=O)c2ccc3ccccc3c2)cc(OC)c1OC
IC50 (HeLa; Homo sapiens, HeLa, 72 h): 0.001 µM
IC50 (HT-29; Homo sapiens, HT-29, 72 h): 1 µM
inhibition (Bos taurus [3]): 38%

COc1ccc(C(C)(O)c2ccc3ccccc3c2)c(OC)c1OC (stereo unspecified)
IC50 (HeLa; Homo sapiens, HeLa, 72 h): 1 µM
inhibition (Bos taurus [3]): 3%
IC50 (A549; Homo sapiens, A549, 72 h): 10 µM

COc1cc(C(c2ccc3ccccc3c2)n2ccnc2)cc(OC)c1OC (stereo unspecified)
IC50 (HT-29; Homo sapiens, HT-29, 72 h): 10 µM
IC50 (HT-29; ht-29): > 10 µM
inhibition (Bos taurus [3]): 0%

COc1ccc(/C(=N\NC(C)=O)c2ccc3ccccc3c2)c(OC)c1OC
inhibition (Bos taurus [3]): 0%

COc1cc(/C(=N/O)c2ccc3ccccc3c2)cc(OC)c1OC
IC50 (HeLa; Homo sapiens, HeLa, 72 h): 1.5 µM
IC50 (HT-29; Homo sapiens, HT-29, 72 h): 1.8 µM
inhibition (Bos taurus [2]): 0%
IC50 (A549; Homo sapiens, A549, 72 h): 10 µM
IC50 (A549; a549): > 10 µM
